# Reference: ChEMBL document CHEMBL4177770, “Discovery of MK-6169, a Potent Pan-Genotype Hepatitis C Virus NS5A Inhibitor with Optimized Activity against Common Resistance-Associated Substitutions” (J Med Chem, 2018)
# Where a chain is given by its changes, count along the chain named.
# Experiments:
# [1] = biological target: T1, Nonstructural protein 5A (Hepatitis C virus) (UniProt Q5L478); test: Inhibition of NS5A in HCV genotype 1a infected in HuH7 replicon cells assessed as decrease in viral replication after 3 days by RT-PCR method; assay type: cell-based; details: Hepatitis C virus subtype 1a
# T1 sequence (whole entry): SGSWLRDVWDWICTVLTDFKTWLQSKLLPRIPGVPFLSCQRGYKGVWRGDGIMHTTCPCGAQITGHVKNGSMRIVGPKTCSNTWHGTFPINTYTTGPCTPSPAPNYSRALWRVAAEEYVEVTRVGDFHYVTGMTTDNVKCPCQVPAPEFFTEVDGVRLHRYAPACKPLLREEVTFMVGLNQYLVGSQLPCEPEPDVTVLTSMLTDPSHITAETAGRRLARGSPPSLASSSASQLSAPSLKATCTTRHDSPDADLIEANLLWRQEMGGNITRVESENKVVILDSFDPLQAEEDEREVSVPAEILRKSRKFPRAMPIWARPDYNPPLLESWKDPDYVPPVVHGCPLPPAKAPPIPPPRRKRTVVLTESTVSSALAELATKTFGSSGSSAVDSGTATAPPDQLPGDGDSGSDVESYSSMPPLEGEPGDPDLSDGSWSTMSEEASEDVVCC
# [2] = tested on: T2, Nonstructural protein 5A (Hepatitis C virus), Q5L478 [Y93H]; test: Inhibition of NS5A Y93H mutant in HCV genotype 1a infected in HuH7 replicon cells assessed as decrease in viral replication after 3 days by RT-PCR method; assay type: cell-based; details: Hepatitis C virus subtype 1a
# T2 sequence (whole entry): T1 sequence (whole entry) with Y93H
# [3] = Clearance in Wistar Han rat at 2 mg/kg, iv by LC/MS method; assay type: ADME, organism-based; details: in vivo
# Method in brief: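 Male Wistar Han rats, two per group, dosed IV at 2 mg/kg in 60% PEG200. Plasma was obtained by centrifuging the blood, and compound concentrations were measured by LC/MS.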
# [4] = AUC in Beagle dog at 5 mg/kg, po by LC/MS method; assay type: ADME, organism-based, Canis lupus familiaris; details: in vivo
# Method in brief: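 Beagle dogs, two animals per dosing group. Oral dose was given in 10% TWEEN. Blood was collected and spun to plasma, and plasma compound levels were measured by LC/MS.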
# [5] = Cmax in Wistar Han rat at 300 mg/kg, po by LC/MS method; assay type: ADME, organism-based; parameters: dose 300 mg/kg, route oral; details: in vivo
# Method in brief: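 Single rising oral dose study in fed male Wistar Han rats, dosed PO in 10% TWEEN at the indicated doses. Plasma was obtained by centrifuging the blood, and compound levels were determined by LC/MS.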
# [6] = tested on: NS3 (Hepatitis C virus), A3EZJ3 [R155K]; test: Inhibition of NS3 R155K mutant in HCV genotype 1a infected in HuH7 replicon cells assessed as decrease in viral replication after 3 days by RT-PCR method; assay type: cell-based; details: Hepatitis C virus subtype 1a
# [7] = biological target: T1, Nonstructural protein 5A (Hepatitis C virus); test: Inhibition of NS5A R81W mutant in HCV genotype 1a infected in HuH7 replicon cells assessed as decrease in viral replication after 3 days by RT-PCR method; assay type: cell-based; details: Hepatitis C virus subtype 1a
# [8] = biological target: T1, Nonstructural protein 5A (Hepatitis C virus); test: Inhibition of NS5A R81S mutant in HCV genotype 1a infected in HuH7 replicon cells assessed as decrease in viral replication after 3 days by RT-PCR method; assay type: cell-based; details: Hepatitis C virus subtype 1a
# [9] = tested on: Hepatitis C virus subtype 1a; test: Resistance ratio of EC90 for NS5A L31M/Y93C double mutant in HCV genotype 1a infected in HuH7 replicon cells to EC90 for NS5A in HCV genotype 1a infected in HuH7 replicon cells; assay type: cell-based
# [10] = tested on: Hepatitis C virus subtype 1a; test: Resistance ratio of EC90 for NS5A L31V mutant in HCV genotype 1a infected in HuH7 replicon cells to EC90 for NS5A in HCV genotype 1a infected in HuH7 replicon cells; assay type: cell-based
# [11] = tested on: Hepatitis C virus subtype 1a; test: Resistance ratio of EC90 for NS5A M28K mutant in HCV genotype 1a infected in HuH7 replicon cells to EC90 for NS5A in HCV genotype 1a infected in HuH7 replicon cells; assay type: cell-based
# [12] = tested on: Hepatitis C virus subtype 1a; test: Resistance ratio of EC90 for NS5A Y93N mutant in HCV genotype 1a infected in HuH7 replicon cells to EC90 for NS5A in HCV genotype 1a infected in HuH7 replicon cells; assay type: cell-based
# [13] = biological target: T1, Nonstructural protein 5A (Hepatitis C virus); test: Inhibition of NS5A A92K mutant in HCV genotype 1b infected in HuH7 replicon cells assessed as decrease in viral replication after 3 days by RT-PCR method; assay type: cell-based; details: Hepatitis C virus subtype 1b
# [14] = biological target: T1, Nonstructural protein 5A (Hepatitis C virus); test: Inhibition of NS5A in HCV genotype 2a infected in HuH7 replicon cells assessed as decrease in viral replication after 3 days by RT-PCR method; assay type: cell-based; details: Hepatitis C virus subtype 2a
# [15] = biological target: T1, Nonstructural protein 5A (Hepatitis C virus); test: Inhibition of NS5A F28L mutant in HCV genotype 2a infected in HuH7 replicon cells assessed as decrease in viral replication after 3 days by RT-PCR method; assay type: cell-based; details: Hepatitis C virus subtype 2a
# [16] = Resistance ratio of EC90 for NS5A L31I mutant in HCV genotype 1b infected in HuH7 replicon cells to EC90 for NS5A in HCV genotype 1a infected in HuH7 replicon cells; assay type: cell-based
# [17] = Resistance ratio of EC90 for NS5A L31M mutant in HCV genotype 1b infected in HuH7 replicon cells to EC90 for NS5A in HCV genotype 1a infected in HuH7 replicon cells; assay type: cell-based
# [18] = biological target: T1, Nonstructural protein 5A (Hepatitis C virus); test: Inhibition of NS5A L31F mutant in HCV genotype 3a infected in HuH7 replicon cells assessed as decrease in viral replication after 3 days by RT-PCR method; assay type: cell-based; details: Hepatitis C virus subtype 3a
# [19] = tested on: T2, Nonstructural protein 5A (Hepatitis C virus), Q5L478 [Y93H]; test: Inhibition of NS5A Y93H mutant in HCV genotype 3a infected in HuH7 replicon cells assessed as decrease in viral replication after 3 days by RT-PCR method; assay type: cell-based; details: Hepatitis C virus subtype 3a
# [20] = biological target: T1, Nonstructural protein 5A (Hepatitis C virus); test: Inhibition of NS5A L30H mutant in HCV genotype 4a infected in HuH7 replicon cells assessed as decrease in viral replication after 3 days by RT-PCR method; assay type: cell-based; details: Hepatitis C virus subtype 4a
# [21] = Resistance ratio of EC90 for NS5A A30T mutant in HCV genotype 3a infected in HuH7 replicon cells to EC90 for NS5A in HCV genotype 1a infected in HuH7 replicon cells; assay type: cell-based
# [22] = Resistance ratio of EC90 for NS5A L31V mutant in HCV genotype 3a infected in HuH7 replicon cells to EC90 for NS5A in HCV genotype 1a infected in HuH7 replicon cells; assay type: cell-based
smiles,measurement,setting,value
COC(=O)N[C@H](C(=O)N1CCC[C@H]1c1ncc(-c2cc(F)c3c(c2)O[C@@H](c2ccc(C4CC4)s2)n2c-3cc3cc(-c4cnc([C@@H]5CCCN5C(=O)[C@@H](NC(=O)OC)[C@@H]5CCOC(C)(C)C5)[nH]4)ccc32)[nH]1)C(C)C,EC90,[1],4.2 pM
same,EC90,[2],33 pM
same,clearance,[3],7 mL/min/kg
same,AUC,[4],4.19 µM·h
same,Cmax,[5],1060 nM
same,EC90,[6],1.9 pM
same,EC90,[7],0.32 pM
same,EC90,[8],0.33 pM
same,Ratio,[9],43
same,Ratio,[10],1
same,Ratio,[11],100
same,Ratio,[12],16
same,EC90,[13],26 pM
same,EC90,[14],2.7 pM
same,EC90,[15],0.5 pM
same,Ratio,[16],5
same,Ratio,[17],< 1
same,EC90,[18],290 pM
same,EC90,[19],2400 pM
same,EC90,[20],72 pM
same,Ratio,[21],1
same,Ratio,[22],762
